The subject of data set [1] is B16 cells. The data set can be described thus: Colony formation assay. The class given is cell-based. Conditions: 8m-incubated B16 cells vs control group.
The subject of data set [2] is B16 melanoma cell line. Briefly: Cell proliferation. In kind it is cell-based. To be noted: for IC50: Mus musculus, read-out: IC50, B16 melanoma cell line; for B16 GI ratio: B16 cells, test concentration not given.
Data set [3] concerns several cancer cells (B16, HepG2, A549, SW620, MCF-7, Hela). Briefly: Cytotoxic activity in several cancer cells. In kind it is cell-based. To be noted: Figure 5(A). The procedure, abridged:
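Cells were kept in DMEM with 10% FBS at 37 °C and 5% CO2 and used in exponential growth. They were seeded at 3–6 × 10^3 cells/well for 24 h, then given DMSO or various compound concentrations for 24 or 48 h. MTT (0.5 mg/mL in medium) was added for 3 h at 37 °C and dissolved in DMSO; absorbance was read at 570 nm. Three experiments, each in triplicate.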

In data set [4] the test system is B16 cells. The data set can be described thus: Western blotting of B16 melanoma cell extracts. The class given is cell-based. The method, boiled down: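 Total protein was extracted from treated B16 cells, separated by SDS-PAGE (7.5–15% gels, chosen by protein size) and transferred to PVDF. Membranes were blocked with 5% BSA, incubated with primary antibodies on ice overnight, then with HRP-conjugated secondary antibodies for 1 h at room temperature. Bands were detected by ECL. Migration- and invasion-related proteins were assessed at 20 and 40 μg/mL.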

In data set [5] the test system is B16 cells. The data set can be described thus: Cell cycle analysis by PI staining flow cytometry. In kind it is cell-based. Conditions: 24 h treatment.
Data set [6] concerns the target PI3Kα (Homo sapiens, UniProt P42336). Briefly: Kinase inhibition assay, PI3Kα. The class given is biochemical.
Data set [7] concerns B16 cells. Briefly: Transwell Matrigel invasion assay. In kind it is cell-based. To be noted: dose-dependent. The procedure, abridged: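 Transwell chambers with 8-μm pores and Matrigel-precoated top chambers were used. B16 cells (1 × 105) in serum-free medium went into the top chamber, with DMEM in the bottom chamber. Invaded cells were stained with crystal violet and counted under a microscope in triplicate.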

The test system of data set [8] is B16 melanoma xenograft. Briefly: B16 subcutaneous tumor xenograft model. In kind it is in vivo, C57BL/6J mice. Conditions: for tumor growth inhibition ratio: B16 subcutaneous xenograft, C57BL/6J mice, once a day. The procedure, abridged:
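Female C57BL/6J mice, 8–12 weeks old, received B16 cells subcutaneously in the dorsal flank (5 × 105 in 100 μL PBS). Groups of 8 were dosed once a day with test compound or NS control. Tumours were measured every two days and volume was taken as a×b2×0.5. Excised tumours were formalin-fixed, paraffin-embedded, sectioned, and stained for TUNEL, EGFR, Akt, pAkt473 and Ki67.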

Data set [9] deals with B16 cells. Briefly: Flow cytometry with annexinV/PI dual staining. The class given is cell-based. Conditions: 24 h incubation.
Data set [10] deals with B16 cells. Briefly: Wound-healing cell migration assay. The class given is cell-based. Conditions: 24 h of exposure, dose-dependent. The procedure, abridged: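 B16 cells were seeded at 1 × 10^5 per well in 6-well plates in DMEM and grown overnight. Three scratches per well were made with a 200 µl pipette tip. After a PBS wash, serum-free DMEM containing various compound concentrations or DMSO was added. Migration was assessed by light microscopy between 0 h and 24 h.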

Data set [11] addresses Hsp90α (Homo sapiens, UniProt P07900). Briefly: Kinase inhibition assay, Hsp90α. In kind it is biochemical.
In data set [12] the target is EGFR (Homo sapiens, UniProt P00533). The data set can be described thus: Kinase inhibition assay, EGFR. In kind it is biochemical.
EGFR, sequence (P00533 25-1210): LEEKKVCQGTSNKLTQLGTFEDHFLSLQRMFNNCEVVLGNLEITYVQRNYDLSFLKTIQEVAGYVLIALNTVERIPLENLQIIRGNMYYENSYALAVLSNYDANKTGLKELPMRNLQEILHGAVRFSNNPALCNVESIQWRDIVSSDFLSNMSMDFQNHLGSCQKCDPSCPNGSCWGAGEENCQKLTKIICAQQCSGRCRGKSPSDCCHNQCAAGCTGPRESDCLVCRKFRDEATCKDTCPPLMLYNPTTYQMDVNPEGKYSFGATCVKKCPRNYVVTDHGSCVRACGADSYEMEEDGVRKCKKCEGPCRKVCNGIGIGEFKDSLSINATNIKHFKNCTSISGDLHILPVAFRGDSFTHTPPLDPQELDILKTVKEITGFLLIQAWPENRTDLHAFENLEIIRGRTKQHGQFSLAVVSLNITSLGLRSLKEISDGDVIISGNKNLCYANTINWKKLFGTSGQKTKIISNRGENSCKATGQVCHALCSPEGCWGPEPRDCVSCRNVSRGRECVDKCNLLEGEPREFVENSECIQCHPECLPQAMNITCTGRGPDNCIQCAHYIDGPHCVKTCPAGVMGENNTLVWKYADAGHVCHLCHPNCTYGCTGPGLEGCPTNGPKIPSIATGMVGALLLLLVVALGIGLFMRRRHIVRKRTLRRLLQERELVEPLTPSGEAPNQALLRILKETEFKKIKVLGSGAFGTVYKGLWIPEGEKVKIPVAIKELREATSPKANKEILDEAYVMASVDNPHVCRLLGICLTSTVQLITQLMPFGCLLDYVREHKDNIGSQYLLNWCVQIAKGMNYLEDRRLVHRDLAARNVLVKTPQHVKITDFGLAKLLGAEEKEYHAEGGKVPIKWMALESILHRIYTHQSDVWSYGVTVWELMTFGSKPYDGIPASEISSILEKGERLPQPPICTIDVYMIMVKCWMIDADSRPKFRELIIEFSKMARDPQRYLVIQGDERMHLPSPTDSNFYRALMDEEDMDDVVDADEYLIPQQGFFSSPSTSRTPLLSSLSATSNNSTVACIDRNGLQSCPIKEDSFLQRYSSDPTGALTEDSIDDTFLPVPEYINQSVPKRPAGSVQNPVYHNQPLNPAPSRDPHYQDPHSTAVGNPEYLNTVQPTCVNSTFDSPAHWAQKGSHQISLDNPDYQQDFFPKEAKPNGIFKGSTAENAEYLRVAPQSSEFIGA
Data set [13] has as its target VEGFR2 (Homo sapiens, UniProt P35968). The data set can be described thus: Kinase inhibition assay, VEGFR2. In kind it is biochemical.

pIC50: −log10 of the molar value. Converted amounts (≈) assume the structure as drawn. Read-outs that look alike come from different tables or passages of the source.

PI3Kα, sequence (P42336 whole entry): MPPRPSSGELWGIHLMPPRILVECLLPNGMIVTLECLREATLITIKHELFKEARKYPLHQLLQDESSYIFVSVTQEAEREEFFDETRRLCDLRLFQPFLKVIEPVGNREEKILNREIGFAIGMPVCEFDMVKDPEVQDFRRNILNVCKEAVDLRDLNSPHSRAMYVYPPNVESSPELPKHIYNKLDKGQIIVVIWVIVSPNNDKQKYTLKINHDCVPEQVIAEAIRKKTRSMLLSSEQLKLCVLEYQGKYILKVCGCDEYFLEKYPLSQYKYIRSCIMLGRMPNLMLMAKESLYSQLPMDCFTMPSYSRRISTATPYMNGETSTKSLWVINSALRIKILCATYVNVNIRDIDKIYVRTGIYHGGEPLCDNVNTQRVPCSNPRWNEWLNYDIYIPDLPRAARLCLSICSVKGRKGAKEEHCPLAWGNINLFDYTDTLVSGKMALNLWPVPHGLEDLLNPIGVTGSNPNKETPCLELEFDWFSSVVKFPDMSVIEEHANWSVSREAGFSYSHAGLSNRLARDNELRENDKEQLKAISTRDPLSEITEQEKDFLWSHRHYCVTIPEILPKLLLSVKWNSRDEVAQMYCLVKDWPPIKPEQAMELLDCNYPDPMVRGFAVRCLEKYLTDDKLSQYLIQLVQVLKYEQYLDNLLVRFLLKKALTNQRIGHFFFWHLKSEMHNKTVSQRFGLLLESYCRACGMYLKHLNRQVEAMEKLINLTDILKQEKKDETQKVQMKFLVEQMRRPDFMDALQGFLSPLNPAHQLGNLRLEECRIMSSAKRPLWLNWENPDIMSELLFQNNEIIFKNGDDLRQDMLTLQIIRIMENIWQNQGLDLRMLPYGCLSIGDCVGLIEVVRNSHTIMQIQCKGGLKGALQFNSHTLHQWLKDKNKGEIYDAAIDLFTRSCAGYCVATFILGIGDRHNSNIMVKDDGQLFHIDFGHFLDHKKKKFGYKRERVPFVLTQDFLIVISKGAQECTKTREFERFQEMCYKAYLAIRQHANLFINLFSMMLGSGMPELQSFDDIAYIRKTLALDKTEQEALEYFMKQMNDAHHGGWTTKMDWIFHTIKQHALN
PI3Kα, sequence (P27986 whole entry partner): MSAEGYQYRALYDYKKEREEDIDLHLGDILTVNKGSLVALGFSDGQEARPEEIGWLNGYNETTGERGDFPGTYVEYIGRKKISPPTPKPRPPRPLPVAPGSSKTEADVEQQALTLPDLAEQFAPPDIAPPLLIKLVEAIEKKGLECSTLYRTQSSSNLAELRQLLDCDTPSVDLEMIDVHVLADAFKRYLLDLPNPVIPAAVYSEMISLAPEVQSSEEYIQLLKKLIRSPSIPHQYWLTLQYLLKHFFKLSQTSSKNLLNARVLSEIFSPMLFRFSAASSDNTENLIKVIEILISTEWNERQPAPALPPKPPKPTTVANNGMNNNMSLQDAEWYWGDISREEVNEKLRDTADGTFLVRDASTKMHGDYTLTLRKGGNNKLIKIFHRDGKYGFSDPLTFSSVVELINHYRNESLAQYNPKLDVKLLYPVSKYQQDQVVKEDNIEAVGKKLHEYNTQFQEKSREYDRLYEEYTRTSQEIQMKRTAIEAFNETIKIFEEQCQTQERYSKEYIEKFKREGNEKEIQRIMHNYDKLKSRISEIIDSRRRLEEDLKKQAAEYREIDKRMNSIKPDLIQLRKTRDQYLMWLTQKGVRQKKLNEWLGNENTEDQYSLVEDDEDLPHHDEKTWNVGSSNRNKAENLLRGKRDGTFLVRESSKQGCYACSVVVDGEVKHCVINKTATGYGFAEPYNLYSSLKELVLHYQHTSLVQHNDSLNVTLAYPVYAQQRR
VEGFR2, sequence (P35968 20-1356): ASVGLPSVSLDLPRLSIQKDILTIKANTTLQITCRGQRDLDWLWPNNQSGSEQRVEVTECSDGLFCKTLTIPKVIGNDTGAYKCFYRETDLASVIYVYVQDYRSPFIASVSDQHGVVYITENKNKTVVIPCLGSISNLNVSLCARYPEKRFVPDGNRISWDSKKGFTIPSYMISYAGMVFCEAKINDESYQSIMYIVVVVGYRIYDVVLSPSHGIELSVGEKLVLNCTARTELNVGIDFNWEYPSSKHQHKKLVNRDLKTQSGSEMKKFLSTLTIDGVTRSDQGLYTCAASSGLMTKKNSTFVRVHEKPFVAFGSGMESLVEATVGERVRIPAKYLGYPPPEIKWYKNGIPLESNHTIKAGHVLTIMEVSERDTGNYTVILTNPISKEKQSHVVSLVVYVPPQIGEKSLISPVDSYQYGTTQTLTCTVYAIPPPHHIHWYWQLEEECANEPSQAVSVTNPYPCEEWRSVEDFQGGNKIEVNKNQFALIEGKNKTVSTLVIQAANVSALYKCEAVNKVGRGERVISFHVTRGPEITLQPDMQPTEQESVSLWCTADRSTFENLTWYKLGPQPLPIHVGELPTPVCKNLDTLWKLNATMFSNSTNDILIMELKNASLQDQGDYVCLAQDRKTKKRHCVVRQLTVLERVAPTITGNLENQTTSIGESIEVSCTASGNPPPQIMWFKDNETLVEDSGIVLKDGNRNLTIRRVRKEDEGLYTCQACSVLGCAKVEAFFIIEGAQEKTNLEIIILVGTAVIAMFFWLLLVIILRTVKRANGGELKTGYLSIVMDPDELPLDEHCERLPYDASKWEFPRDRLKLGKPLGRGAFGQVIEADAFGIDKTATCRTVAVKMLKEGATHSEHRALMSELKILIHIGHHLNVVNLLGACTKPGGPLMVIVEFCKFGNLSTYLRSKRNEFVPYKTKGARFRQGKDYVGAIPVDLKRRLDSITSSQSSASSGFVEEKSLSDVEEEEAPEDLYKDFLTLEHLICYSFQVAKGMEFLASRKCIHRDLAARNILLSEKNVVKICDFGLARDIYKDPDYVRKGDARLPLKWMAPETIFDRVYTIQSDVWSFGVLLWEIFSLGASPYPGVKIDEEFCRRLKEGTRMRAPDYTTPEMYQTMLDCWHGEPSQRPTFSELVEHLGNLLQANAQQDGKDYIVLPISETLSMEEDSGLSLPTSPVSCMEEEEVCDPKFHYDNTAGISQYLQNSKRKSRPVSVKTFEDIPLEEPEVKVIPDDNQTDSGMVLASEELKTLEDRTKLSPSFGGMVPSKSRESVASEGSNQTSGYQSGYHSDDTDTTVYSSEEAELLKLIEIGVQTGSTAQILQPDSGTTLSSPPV

Turning to `CC(C)c1cc(C(=O)N2CCc3c(sc4ncnc(N5CCOCC5)c34)C2)c(O)cc1O` [Compound 8m, (2,4-dihydroxy-5-isopropylphenyl)(4-morpholino-5,8-dihydropyrido[4',3':4,5]thieno[2,3-d]pyrimidin-7(6H)-yl)methanone], the “clone formation, size and number of the colonies” value in [1] is “dose-dependent decline”. Further, the half-maximal inhibitory concentration (IC50) in [2] (B16, 24 h) is roughly 0.56 µg/mL (≈ 1.23 µM). For the same compound, the half-maximal inhibitory concentration (IC50) in data set [2] (B16, 48 h) was roughly 0.47 µg/mL (≈ 1.03 µM). The “cytotoxic activity in several cancer cells” value in data set [3] is “most potent in melanoma cells”. In data set [4] (B16 cells), the “cleavage of apoptosis related proteins (western blot)” value is “cleavage of Caspase-3, Caspase-8, Caspase-9 and PARP”; the “expression levels of Hsp90 client proteins cdc37, CDK4, EGFR, bRaf and cRaf (western blot)” value is reported as “remarkably suppressed”; the “expression levels of Hsp90α and Hsp70 (western blot)” value is “declined”; the “p-Akt (Ser473), p-Akt (Thr308) and total Akt expression (western blot)” value is “downregulated”. Further, in data set [4] (B16 cells, 20, 40 μg/mL), the “E-cadherin expression (western blot)” value is given as “up-regulated” and the “expression of MMPs, vimentin, N-cadherin, β-catenin, ZEB1 (western blot)” value was “remarkably down-regulated”. Besides, the “autophosphorylation of PI3Kα (western blot)” value in data set [4] (B16 cells, total PI3Kα not influenced) is on record as “inhibited”. For the same compound, in [5], the “cell counts in G1 phase” value is listed as “corresponding descent” and the “cell counts in G2 phase” value is listed as “significantly increased”. Also, the negative logarithm of the IC50 (pIC50) in data set [6] was 7.32. The “cell invasion (Matrigel Transwell)” value in [7] is recorded as “remarkable decrease”. In data set [8] (B16 xenograft tumor sections, among all therapeutic groups), the “apoptotic positive cells in tumor tissue (TUNEL)” value is on record as “highest number of apoptotic positive cells”. Besides, in data set [8] (B16 xenograft tumor sections, p < .01), the “Ki-67 positive cells in tumor tissue” value was “most significant suppression”. Also, the apoptotic positive cells result in data set [9] is listed as “significant increase”. In addition, the “wound areas (cell migration)” value in data set [10] is “minimal changes”.

`CC(C)c1cc(C(=O)N2CCc3c(sc4ncnc(N5CCCC5)c34)C2)c(O)cc1O` [Compound 8l, (2,4-dihydroxy-5-isopropylphenyl)(4-(pyrrolidin-1-yl)-5,8-dihydropyrido[4',3':4,5]thieno[2,3-d]pyrimidin-7(6H)-yl)methanone]: the “B16 GI ratio” value in [2] amounted to 60.4%. Besides, the pIC50 was 7.19 in [11] and 6.77 in data set [6].

Consider `CC(C)c1cc(C(=O)N2CCc3c(sc4ncnc(N5CCCCC5)c34)C2)c(O)cc1O` [Compound 8k, (2,4-dihydroxy-5-isopropylphenyl)(4-(piperidin-1-yl)-5,8-dihydropyrido[4',3':4,5]thieno[2,3-d]pyrimidin-7(6H)-yl)methanone], for which the “B16 GI ratio” value in [2] stood at 65.2%. The negative logarithm of the IC50 (pIC50) in data set [11] is 7.28; in data set [6], 6.88.

`CC(C)c1cc(C(=O)N2CCc3c(sc4ncnc(Nc5ccc(Br)cc5)c34)C2)c(O)cc1O` [Compound 8b, (4-((4-bromophenyl)amino)-5,8-dihydropyrido[4',3':4,5]thieno[2,3-d]pyrimidin-7(6H)-yl)(2,4-dihydroxy-5-isopropylphenyl)methanone]: the results for the pIC50 in [12], in [13] and in data set [11] were 7.30, less than 5.00 and 6.54, respectively. For the same compound, the “B16 GI ratio” value in data set [2] was 33.6%.

Consider `Cc1cccc(Nc2ncnc3sc4c(c23)CCN(C(=O)c2cc(C(C)C)c(O)cc2O)C4)c1` [Compound 8d, (2,4-dihydroxy-5-isopropylphenyl)(4-(m-tolylamino)-5,8-dihydropyrido[4',3':4,5]thieno[2,3-d]pyrimidin-7(6H)-yl)methanone], for which the pIC50 in data set [12] is 7.29; in data set [13], less than 5.00; in data set [11] it was 6.50. Also, the “B16 GI ratio” value in data set [2] stood at 41.7%.

For `CC(C)c1cc(C(=O)N2CCc3c(sc4ncnc(Nc5cccc(F)c5)c34)C2)c(O)cc1O` [Compound 8e, (2,4-dihydroxy-5-isopropylphenyl)(4-((3-fluorophenyl)amino)-5,8-dihydropyrido[4',3':4,5]thieno[2,3-d]pyrimidin-7(6H)-yl)methanone], the pIC50 in data set [12] was 7.40; in [13], less than 5.00; in data set [11] it was 6.64. For the same compound, the “B16 GI ratio” value in data set [2] came out at 38.9%.

On to `CC(C)c1cc(C(=O)N2CCc3c(sc4ncnc(Nc5cccc(O)c5)c34)C2)c(O)cc1O` [Compound 8j, (2,4-dihydroxy-5-isopropylphenyl)(4-((3-hydroxyphenyl)amino)-5,8-dihydropyrido[4',3':4,5]thieno[2,3-d]pyrimidin-7(6H)-yl)methanone], for which the pIC50 in [12] was 6.83; in data set [13] it was 6.15; in data set [11] it was 6.68. For the same compound, the “B16 GI ratio” value in data set [2] was 36.0%.

`Oc1cccc(-c2nc(N3CCOCC3)c3oc4ncccc4c3n2)c1` [PI-103, reference compound]: in data set [8], the “tumor growth inhibition ratio” value is given as 29%.

As to `COc1cccc(Nc2ncnc3sc4c(c23)CCN(C(=O)c2cc(C(C)C)c(O)cc2O)C4)c1` [Compound 8g, (2,4-dihydroxy-5-isopropylphenyl)(4-((3-methoxyphenyl)amino)-5,8-dihydropyrido[4',3':4,5]thieno[2,3-d]pyrimidin-7(6H)-yl)methanone], the pIC50 in data set [12] is 7.15; in [13], less than 5.00; in data set [11], 6.68. Further, the “B16 GI ratio” value in data set [2] is 37.5%.

Take `CC(C)c1cc(C(=O)N2CCc3c(sc4ncnc(Nc5cccc(Cl)c5)c34)C2)c(O)cc1O` [Compound 8c, (4-((3-chlorophenyl)amino)-5,8-dihydropyrido[4',3':4,5]thieno[2,3-d]pyrimidin-7(6H)-yl)(2,4-dihydroxy-5-isopropylphenyl)methanone]: the pIC50 was 7.43 in [12], less than 5.00 in data set [13] and 6.71 in data set [11]. Also, the “B16 GI ratio” value in [2] is on record as 51.2%.

`CC(C)c1cc(C(=O)N2CCc3c(sc4ncnc(N(C)C)c34)C2)c(O)cc1O` [Compound 8n, (2,4-dihydroxy-5-isopropylphenyl)(4-(dimethylamino)-5,8-dihydropyrido[4',3':4,5]thieno[2,3-d]pyrimidin-7(6H)-yl)methanone]: the “B16 GI ratio” value in data set [2] amounted to 46.7%. Further, the figures for the pIC50 in [11] and in data set [6] were 7.10 and 6.25, respectively.

As for `CC(C)c1cccc(Nc2ncnc3sc4c(c23)CCN(C(=O)c2cc(C(C)C)c(O)cc2O)C4)c1` [Compound 8h, (2,4-dihydroxy-5-isopropylphenyl)(4-((3-isopropylphenyl)amino)-5,8-dihydropyrido[4',3':4,5]thieno[2,3-d]pyrimidin-7(6H)-yl)methanone], the pIC50 in data set [12] was 6.42; in [13], less than 5.00; in data set [11] it was 6.33. In [2], the “B16 GI ratio” value stood at 39.1%.

With `CC(C)c1cc(-c2n[nH]c(=O)n2-c2ccc3c(ccn3C)c2)c(O)cc1O` [Ganetespib, reference compound], the “tumor growth inhibition ratio” value in [8] was 57%.

Consider `Cc1ccc(Nc2ncnc3sc4c(c23)CCN(C(=O)c2cc(C(C)C)c(O)cc2O)C4)c(C)c1` [Compound 8i, (2,4-dihydroxy-5-isopropylphenyl)(4-((2,4-dimethylphenyl)amino)-5,8-dihydropyrido[4',3':4,5]thieno[2,3-d]pyrimidin-7(6H)-yl)methanone], for which the pIC50 in [12] is 6.24; in [13] it was 6.77; in data set [11], 5.79. Further, the “B16 GI ratio” value in data set [2] worked out at 24.8%.

On to `CC(C)c1cc(C(=O)N2CCc3c(sc4ncnc(Nc5ccc(Cl)cc5)c34)C2)c(O)cc1O` [Compound 8f, (4-((4-chlorophenyl)amino)-5,8-dihydropyrido[4',3':4,5]thieno[2,3-d]pyrimidin-7(6H)-yl)(2,4-dihydroxy-5-isopropylphenyl)methanone], for which the pIC50 is 7.12 in data set [12], less than 5.00 in [13] and 6.50 in [11]. Moreover, the “B16 GI ratio” value in data set [2] worked out at 29.5%.

In the case of `CCc1cccc(Nc2ncnc3sc4c(c23)CCN(C(=O)c2cc(C(C)C)c(O)cc2O)C4)c1` [Compound 8a, (2,4-dihydroxy-5-isopropylphenyl)(4-((3-ethylphenyl)amino)-5,8-dihydropyrido[4',3':4,5]thieno[2,3-d]pyrimidin-7(6H)-yl)methanone], the pIC50 was 7.22 in data set [12], less than 5.00 in [13] and 6.43 in data set [11]. Further, the “B16 GI ratio” value in data set [2] was 26.8%.

A word on the IC50: it is the concentration that inhibits the measured activity by half. As usually defined, the pIC50 is the negative decadic logarithm of the IC50, by convention in mol/L.
